Results as given in ChEMBL document CHEMBL1157776, “Synthesis, topoisomerase I and II inhibitory activity, cytotoxicity, and structure-activity relationship study of hydroxylated 2,4-diphenyl-6-aryl pyridines” (Bioorg Med Chem, 2010).
Structures can show the parent of a compound that is named as a salt.

Columns and labels:
[1] = target: DNA topoisomerase 2-alpha (Homo sapiens) (UniProt P11388); assay: Inhibition of human recombinant TOP2A-mediated relaxation of supercoiled Escherichia coli pBR322 DNA at 20 uM after 30 mins by transillumination
DNA topoisomerase 2-alpha (Homo sapiens), sequence (P11388 whole entry): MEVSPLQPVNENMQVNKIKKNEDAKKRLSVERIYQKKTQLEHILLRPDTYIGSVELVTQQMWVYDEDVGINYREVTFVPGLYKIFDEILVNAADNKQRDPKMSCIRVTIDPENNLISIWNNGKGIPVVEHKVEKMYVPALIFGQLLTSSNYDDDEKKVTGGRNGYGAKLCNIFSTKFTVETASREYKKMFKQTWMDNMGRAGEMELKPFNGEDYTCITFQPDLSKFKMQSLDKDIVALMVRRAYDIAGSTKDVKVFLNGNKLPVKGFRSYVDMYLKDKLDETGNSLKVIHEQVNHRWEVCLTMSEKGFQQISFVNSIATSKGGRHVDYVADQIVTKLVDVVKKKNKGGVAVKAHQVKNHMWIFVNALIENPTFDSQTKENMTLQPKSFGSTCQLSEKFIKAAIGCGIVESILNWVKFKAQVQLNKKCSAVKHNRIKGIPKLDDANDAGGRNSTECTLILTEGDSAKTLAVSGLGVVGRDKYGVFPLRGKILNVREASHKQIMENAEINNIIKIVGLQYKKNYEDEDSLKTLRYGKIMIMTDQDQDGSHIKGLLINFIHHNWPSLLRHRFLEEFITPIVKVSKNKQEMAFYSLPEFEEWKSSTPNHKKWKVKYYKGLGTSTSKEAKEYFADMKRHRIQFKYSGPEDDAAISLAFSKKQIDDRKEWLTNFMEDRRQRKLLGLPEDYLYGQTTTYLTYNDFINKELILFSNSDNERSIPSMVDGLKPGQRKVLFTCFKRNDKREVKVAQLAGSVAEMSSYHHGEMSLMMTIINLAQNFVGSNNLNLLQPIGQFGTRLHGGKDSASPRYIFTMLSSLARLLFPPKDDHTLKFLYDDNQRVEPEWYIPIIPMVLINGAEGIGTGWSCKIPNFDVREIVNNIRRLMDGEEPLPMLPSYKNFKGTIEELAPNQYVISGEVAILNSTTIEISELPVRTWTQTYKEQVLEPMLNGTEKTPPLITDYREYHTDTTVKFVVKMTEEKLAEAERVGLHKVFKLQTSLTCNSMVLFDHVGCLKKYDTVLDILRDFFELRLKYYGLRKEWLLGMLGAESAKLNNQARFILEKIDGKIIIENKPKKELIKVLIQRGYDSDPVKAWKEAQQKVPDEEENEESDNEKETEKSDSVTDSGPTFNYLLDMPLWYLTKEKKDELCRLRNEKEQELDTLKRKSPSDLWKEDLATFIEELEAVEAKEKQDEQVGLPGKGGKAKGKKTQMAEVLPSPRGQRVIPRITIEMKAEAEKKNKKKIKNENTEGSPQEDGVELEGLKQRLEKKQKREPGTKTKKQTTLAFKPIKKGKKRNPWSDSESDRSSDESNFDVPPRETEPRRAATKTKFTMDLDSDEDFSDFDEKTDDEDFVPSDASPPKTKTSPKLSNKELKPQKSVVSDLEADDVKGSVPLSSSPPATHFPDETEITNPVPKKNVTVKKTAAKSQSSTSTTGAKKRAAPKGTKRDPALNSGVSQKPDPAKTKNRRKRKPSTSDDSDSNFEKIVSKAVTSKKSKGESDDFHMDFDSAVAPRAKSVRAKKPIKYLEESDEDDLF
Outline: (§1)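 200 ng supercoiled pBR322 with topo II, ± compound, 30 °C for 30 min. Buffer was 10 mM Tris–HCl pH 7.9, 50 mM NaCl, 5 mM MgCl₂, 1 mM EDTA, 1 mM ATP, BSA. Stopped with 7 mM EDTA, then 1% agarose gel in TAE at 25 V for 4 h. Ethidium bromide stain, UV transillumination, supercoiled DNA quantitated.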

[2] = test system: DU-145; assay: Cytotoxicity against human DU145 cells after 2 days by automatic ELISA reader system; type: functional, cell-based; conditions: DU-145, 48 h
Outline: (§2)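 Cells seeded at 2–4 × 10⁴ per well and grown overnight in medium with 10% FBS, 5% CO₂, 37 °C. Compound added on day 2; on day 4 CCK-8 solution added and incubated a further 4 h. Absorbance read at 450 nm and fitted to a four-parameter logistic equation for IC₅₀.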

[3] = target: T1, DNA topoisomerase 1 (Homo sapiens) (UniProt P11387); assay: Inhibition of human recombinant TOP1-mediated relaxation of supercoiled Escherichia coli pBR322 DNA at 100 uM after 30 mins by transillumination
T1 sequence (whole entry): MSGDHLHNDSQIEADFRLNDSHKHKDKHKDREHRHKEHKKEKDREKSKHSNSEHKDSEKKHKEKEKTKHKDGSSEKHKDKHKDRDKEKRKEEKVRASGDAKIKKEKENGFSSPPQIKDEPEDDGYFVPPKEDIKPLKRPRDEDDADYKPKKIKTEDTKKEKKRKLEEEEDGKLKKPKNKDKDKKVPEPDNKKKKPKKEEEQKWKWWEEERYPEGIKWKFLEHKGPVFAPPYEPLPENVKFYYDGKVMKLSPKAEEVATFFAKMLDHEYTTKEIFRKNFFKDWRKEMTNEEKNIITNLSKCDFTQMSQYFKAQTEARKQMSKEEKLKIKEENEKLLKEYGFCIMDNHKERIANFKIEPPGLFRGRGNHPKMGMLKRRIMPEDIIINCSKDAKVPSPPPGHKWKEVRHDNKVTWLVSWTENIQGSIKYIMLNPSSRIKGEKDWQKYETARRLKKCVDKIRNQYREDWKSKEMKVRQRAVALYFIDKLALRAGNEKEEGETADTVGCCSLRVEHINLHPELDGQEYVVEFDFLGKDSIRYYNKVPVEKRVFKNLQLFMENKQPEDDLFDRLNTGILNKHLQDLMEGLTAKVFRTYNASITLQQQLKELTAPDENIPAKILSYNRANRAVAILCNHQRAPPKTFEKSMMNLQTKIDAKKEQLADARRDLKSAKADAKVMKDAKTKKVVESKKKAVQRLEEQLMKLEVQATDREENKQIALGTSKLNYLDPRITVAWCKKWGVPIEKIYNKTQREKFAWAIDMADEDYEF
Outline: (§3)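 Relaxation assay: 100 ng supercoiled pBR322 with 0.4 units recombinant human topo I, ± compound (DMSO stocks 20 mM), 37 °C, 30 min. Buffer was 10 mM Tris–HCl pH 7.9, 150 mM NaCl, 0.1% BSA, 1 mM spermidine, 5% glycerol. Stopped with sarcosyl/bromophenol blue/glycerol, then 1% agarose gel in TAE at 15 V for 7 h. Ethidium bromide stain, UV transillumination, bands quantitated by densitometry.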

[4] = test system: HCT-15; assay: Cytotoxicity against human HCT15 cells after 2 days by automatic ELISA reader system; type: functional, cell-based; conditions: HCT-15, 48 h; outline: as §2
[5] = test system: MDA-MB-231; assay: Cytotoxicity against human MDA-MB-231 cells after 2 days by automatic ELISA reader system; type: functional, cell-based; conditions: MDA-MB-231, 48 h; outline: as §2
[6] = test system: HeLa; assay: Cytotoxicity against human HeLa cells after 2 days by automatic ELISA reader system; type: functional, cell-based; conditions: 48 h; outline: as §2
[7] = target: DNA topoisomerase 2-alpha (Homo sapiens) (UniProt P11388); assay: Inhibition of human recombinant TOP2A-mediated relaxation of supercoiled Escherichia coli pBR322 DNA at 100 uM after 30 mins by transillumination; outline: as §1
[8] = test system: HL-60; assay: Cytotoxicity against human HL60 cells after 2 days by automatic ELISA reader system; type: functional, cell-based; conditions: HL-60, 48 h; outline: as §2
[9] = target: T1, DNA topoisomerase 1 (Homo sapiens); assay: Inhibition of human recombinant TOP1-mediated relaxation of supercoiled Escherichia coli pBR322 DNA at 20 uM after 30 mins by transillumination; outline: as §3

Row | SMILES | inhibition [1] | IC50 [2] | inhibition [3] | IC50 [4] | IC50 [5] | IC50 [6] | inhibition [7] | IC50 [8] | inhibition [9]
1 | Oc1ccc(-c2cc(-c3ccccc3)nc(-c3ccco3)c2)cc1 | 10.3% | 8.6 µM | 5% | 5.1 µM | 1 µM | 4.5 µM | 30.2% | 13.7 µM | –
2 | Oc1cccc(-c2cc(-c3ccccc3)nc(-c3cccs3)c2)c1 | 34.7% | 19.7 µM | 9.1% | 14.1 µM | 17.7 µM | 15.3 µM | 57.5% | 18.9 µM | 2%
3 | Oc1ccccc1-c1cc(-c2ccccc2)cc(-c2ccccc2O)n1 | 12.1% | 8 µM | 0% | > 50 µM | 37.3 µM | 14.8 µM | 42.7% | 22.4 µM | –
4 | Oc1cccc(-c2cc(-c3ccccc3)nc(-c3ccco3)c2)c1 | 31.1% | 34.9 µM | 48.8% | 13.9 µM | 20.8 µM | 10.9 µM | 47.5% | 24 µM | 3.5%
5 | Oc1cccc(-c2cc(-c3ccccc3)cc(-c3ccccc3)n2)c1 | 32% | 17.9 µM | 12.9% | 9.95 µM | 19.3 µM | 16.1 µM | 48.4% | 11.5 µM | 0%
6 | Oc1cccc(-c2cc(-c3ccccc3)cc(-c3cccc(O)c3)n2)c1 | 49% | 24.9 µM | 67.2% | 18.4 µM | 12.8 µM | 13 µM | 86.5% | 16.4 µM | 10.5%
7 | Oc1cccc(-c2cc(-c3ccccc3)nc(-c3ccncc3)c2)c1 | 32.7% | 18.1 µM | 60.8% | 18.7 µM | 12.2 µM | 15 µM | 42.8% | 12.7 µM | 0.9%
8 | Oc1ccc(-c2cc(-c3ccccc3)nc(-c3ccncc3)c2)cc1 | – | 2.2 µM | 57.5% | 11.7 µM | 2.1 µM | 1.6 µM | 8.4% | 1.4 µM | 5.8%
9 | Oc1cccc(-c2cc(-c3ccccc3)cc(-c3ccncc3)n2)c1 | 1.8% | 19.2 µM | 70.4% | 27.4 µM | 10.4 µM | 28.1 µM | 3.1% | 23.9 µM | 25.4%
10 | Oc1cccc(-c2cc(-c3ccccc3)nc(-c3ccccc3)c2)c1 | 32% | 17.9 µM | 11.5% | 17.9 µM | 19.5 µM | 15.1 µM | 68.2% | 13.5 µM | 0%
11 | CC[C@@]1(O)C(=O)OCc2c1cc1n(c2=O)Cc2cc3ccccc3nc2-1 [CAMPTOTHECIN] | – | 0.4 µM | – | 0.5 µM | 0.3 µM | 0.4 µM | – | 0.1 µM | –
12 | Oc1ccc(-c2cc(-c3ccccc3)cc(-c3ccccc3)n2)cc1 | – | 3 µM | 52.9% | 3.7 µM | 1.3 µM | 1.7 µM | 27.6% | 1.4 µM | 43.6%
13 | Oc1ccc(-c2cc(-c3ccccc3)cc(-c3cccs3)n2)cc1 | 1.3% | 3.7 µM | 4.9% | 12.5 µM | 2.4 µM | 1.7 µM | 35.4% | 1.7 µM | –
14 | COc1cc([C@@H]2c3cc4c(cc3[C@@H](O[C@@H]3O[C@@H]5CO[C@@H](C)O[C@H]5[C@H](O)[C@H]3O)[C@H]3COC(=O)[C@H]23)OCO4)cc(OC)c1O [ETOPOSIDE] | 30.4% | 0.5 µM | – | – | 0.7 µM | 1.4 µM | – | 1 µM | –
15 | Oc1ccc(-c2cc(-c3ccccc3)cc(-c3ccsc3)n2)cc1 | 8.3% | 8.5 µM | 20.4% | 1.1 µM | 5.7 µM | 17.3 µM | 38.3% | 3.6 µM | –
16 | Oc1ccccc1-c1cc(-c2ccccc2)nc(-c2ccco2)c1 | 3.1% | 4.9 µM | 1.5% | 2.5 µM | 4.6 µM | 9.7 µM | 31.2% | 1.9 µM | –
17 | Oc1ccc(-c2cc(-c3ccccc3)cc(-c3ccco3)n2)cc1 | 10.2% | 3.2 µM | 18.6% | 3.5 µM | 1.4 µM | 10.9 µM | 35.2% | 3.3 µM | –
18 | COc1cccc2c1C(=O)c1c(O)c3c(c(O)c1C2=O)C[C@@](O)(C(=O)CO)C[C@@H]3O[C@H]1C[C@H](N)[C@H](O)[C@H](C)O1 [DOXORUBICIN HYDROCHLORIDE] | – | 1 µM | – | 1.2 µM | 0.4 µM | – | – | 0.7 µM | –
19 | Oc1cccc(-c2cc(-c3ccccc3)cc(-c3cccs3)n2)c1 | 43.5% | 18.9 µM | 51.2% | 10.8 µM | 18.1 µM | 17 µM | 53.8% | 14.1 µM | 5.8%
20 | Oc1cccc(-c2cc(-c3ccccc3)nc(-c3ccsc3)c2)c1 | 30.8% | 11.7 µM | 6.9% | 24.6 µM | 19 µM | 14.9 µM | 52.6% | 12 µM | 3.2%
21 | Oc1cccc(-c2cc(-c3ccccc3)cc(-c3ccco3)n2)c1 | 38.6% | 14.4 µM | 10.2% | 13.5 µM | 13.7 µM | 9.43 µM | 51.6% | 9.91 µM | 0%
22 | Oc1cccc(-c2cc(-c3ccccc3)cc(-c3ccsc3)n2)c1 | 37.2% | 11.7 µM | 75.8% | 7.66 µM | 12.1 µM | 13.8 µM | 51.8% | 10.3 µM | 6.8%
23 | Oc1cccc(-c2cc(-c3ccccc3)nc(-c3ccccn3)c2)c1 | 21.3% | 15.5 µM | 10.8% | 20.9 µM | 18.7 µM | 29.8 µM | 48.1% | 15.1 µM | 2.8%
24 | Oc1ccc(-c2cc(-c3ccccc3)cc(-c3ccc(O)cc3)n2)cc1 | 33.7% | 22 µM | 0.3% | 3 µM | 6.7 µM | 3.3 µM | 76.8% | 5.7 µM | –
25 | Oc1ccc(-c2cc(-c3ccccc3)cc(-c3cccnc3)n2)cc1 | – | 8.4 µM | 44% | 15.1 µM | 2.2 µM | 13.6 µM | 18.6% | 4.1 µM | 0.9%
26 | Oc1cccc(-c2cc(-c3ccccc3)nc(-c3cccnc3)c2)c1 | 21.3% | 18.9 µM | 8.1% | 18.4 µM | 22.8 µM | 17.5 µM | 37.1% | 12.6 µM | 1.5%
